Test results reported in ChEMBL document CHEMBL3244044, “Synthesis and antitumor activity of halogen-substituted 4-(3,3-dimethyl-1-triazeno)quinolines” (J Med Chem, 1978).

Key:
L1210 [1] = assay: Antitumor activity against mouse L1210 cells allografted mouse assessed as host survival at 20 mg/kg, ip qd for 9 days relative to control; type: functional; conditions: route intraperitoneal
In short: (§1)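 NCI protocol: groups of five to ten mice inoculated ip with approximately 10^6 P-388 or L1210 cells. Drug given over a range of dose levels starting 24 h after implantation, once daily for 9 consecutive days. Survival expressed as %T/C = (average survival of treated)/(average survival of control) × 100.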

P388 [2] = assay: Antitumor activity against mouse P388 cells allografted mouse assessed as host survival at 30 mg/kg, ip qd for 9 days relative to control; type: functional; conditions: route intraperitoneal; in short: as §1
Mus musculus [3] = assay: Toxicity in mouse L1210 cells allografted mouse at 20 mg/kg, ip qd for 9 days; type: organism-based; set-up: dose 20 mg/kg, route intraperitoneal; conditions: in vivo, 216 h
In short: (§2)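 Groups of five to ten mice were inoculated ip with about 10^6 L1210 cells and dosed once daily for 9 consecutive days beginning 24 h post-implantation. Toxicity was taken as the average body weight change at the end of drug treatment.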

Mus musculus [4] = assay: Toxicity in mouse L1210 cells allografted mouse at 30 mg/kg, ip qd for 9 days; type: organism-based; set-up: dose 30 mg/kg, route intraperitoneal; conditions: in vivo, 216 h; in short: as §2
L1210 [5] = assay: Antitumor activity against mouse L1210 cells allografted mouse assessed as host survival at 30 mg/kg, ip qd for 9 days relative to control; type: functional; conditions: route intraperitoneal; in short: as §1
Mus musculus [6] = assay: Toxicity in mouse P388 cells allografted mouse at 30 mg/kg, ip qd for 9 days; type: organism-based; set-up: dose 30 mg/kg, route intraperitoneal; conditions: in vivo, 216 h
In short: (§3)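 NCI protocol. Groups of five to ten mice were inoculated intraperitoneally with about 10^6 tumor cells. Drug was given ip once daily for 9 consecutive days, starting 24 h after tumor implantation, over a range of dose levels. Toxicity was read as the average body weight change at the end of drug treatment.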

[7] = Binding affinity to synthetic melanin at 5.8 mg/100 mL after 15 mins by UV-spectroscopic analysis; type: physicochemical; conditions: 0.25 h
In short: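 Synthetic melanin was made from DL-Dopa with tyrosinase in 0.1 M phosphate pH 6.6 at 37 °C for 4 h. Melanin suspension (1.1 mg dry weight) was mixed with phosphate buffer (0.05 M, pH 6.4, 5% Me2SO), water, and 1 mL of drug solution (5.8 mg/100 mL). The mixture was shaken 15 min at room temperature and filtered. Unbound drug in the filtrate was measured by UV against a drug-free blank.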

P388 [8] = assay: Antitumor activity against mouse P388 cells allografted mouse assessed as host survival at 40 mg/kg, ip qd for 9 days relative to control; type: functional; conditions: route intraperitoneal; in short: as §1
Mus musculus [9] = assay: Toxicity in mouse P388 cells allografted mouse at 40 mg/kg, ip qd for 9 days; type: organism-based; set-up: dose 40 mg/kg, route intraperitoneal; conditions: in vivo, 216 h; in short: as §3
Mus musculus [10] = assay: Toxicity in mouse P388 cells allografted mouse at 50 mg/kg, ip qd for 9 days; type: organism-based; set-up: dose 50 mg/kg, route intraperitoneal; conditions: in vivo, 216 h; in short: as §3
Mus musculus [11] = assay: Toxicity in mouse P388 cells allografted mouse at 20 mg/kg, ip qd for 9 days; type: organism-based; set-up: dose 20 mg/kg, route intraperitoneal; conditions: in vivo, 216 h; in short: as §3
P388 [12] = assay: Antitumor activity against mouse P388 cells allografted mouse assessed as host survival at 20 mg/kg, ip qd for 9 days relative to control; type: functional; conditions: route intraperitoneal; in short: as §1
L1210 [13] = assay: Antitumor activity against mouse L1210 cells allografted mouse assessed as host survival at 40 mg/kg, ip qd for 9 days relative to control; type: functional; conditions: route intraperitoneal; in short: as §1
P388 [14] = assay: Antitumor activity against mouse P388 cells allografted mouse assessed as host survival at 50 mg/kg, ip qd for 9 days relative to control; type: functional; conditions: route intraperitoneal; in short: as §1
Mus musculus [15] = assay: Toxicity in mouse L1210 cells allografted mouse at 40 mg/kg, ip qd for 9 days; type: organism-based; set-up: dose 40 mg/kg, route intraperitoneal; conditions: in vivo, 216 h; in short: as §2
B16 [16] = assay: Antitumor activity against mouse B16 cells allografted mouse assessed as host survival at 24 mg/kg, ip qd for 9 days relative to control; type: functional; conditions: route intraperitoneal
In short: (§4)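 B16 melanoma-bearing mice given drug ip once daily for 9 days, starting 24 h after tumor implantation. Read-out is average survival in days, expressed as %T/C = (average survival of treated mice)/(average survival of control mice) × 100.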

B16 [17] = assay: Antitumor activity against mouse B16 cells allografted mouse assessed as host survival at 40 mg/kg, ip qd for 9 days relative to control; type: functional; conditions: route intraperitoneal; in short: as §4
Mus musculus [18] = assay: Toxicity in mouse B16 cells allografted mouse at 66.7 mg/kg, ip qd for 9 days; type: organism-based; set-up: dose 66.7 mg/kg, route intraperitoneal; conditions: in vivo, 216 h
In short: (§5)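 Mice bearing B16 melanoma, dosed ip once daily for 9 days from 24 h after tumor implantation. Toxicity is recorded as the average body weight change at the end of drug treatment.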

Mus musculus [19] = assay: Toxicity in mouse B16 cells allografted mouse at 40 mg/kg, ip qd for 9 days; type: organism-based; set-up: dose 40 mg/kg, route intraperitoneal; conditions: in vivo, 216 h; in short: as §5
B16 [20] = assay: Antitumor activity against mouse B16 cells allografted mouse assessed as host survival at 66.7 mg/kg, ip qd for 9 days relative to control; type: functional; conditions: route intraperitoneal; in short: as §4
Mus musculus [21] = assay: Toxicity in mouse B16 cells allografted mouse at 24 mg/kg, ip qd for 9 days; type: organism-based; set-up: dose 24 mg/kg, route intraperitoneal; conditions: in vivo, 216 h; in short: as §5
L1210 [22] = assay: Antitumor activity against mouse L1210 cells allografted mouse assessed as host survival at 100 mg/kg, ip qd for 9 days relative to control; type: functional; conditions: route intraperitoneal; in short: as §1
B16 [23] = assay: Antitumor activity against mouse B16 cells allografted mouse assessed as host survival at 216 mg/kg, ip qd for 9 days relative to control; type: functional; conditions: route intraperitoneal; in short: as §4
Mus musculus [24] = assay: Toxicity in mouse B16 cells allografted mouse at 360 mg/kg, ip qd for 9 days; type: organism-based; set-up: dose 360 mg/kg, route intraperitoneal; conditions: in vivo, 216 h; in short: as §5
B16 [25] = assay: Antitumor activity against mouse B16 cells allografted mouse assessed as host survival at 130 mg/kg, ip qd for 9 days relative to control; type: functional; conditions: route intraperitoneal; in short: as §4
Mus musculus [26] = assay: Toxicity in mouse B16 cells allografted mouse at 130 mg/kg, ip qd for 9 days; type: organism-based; set-up: dose 130 mg/kg, route intraperitoneal; conditions: in vivo, 216 h; in short: as §5
Mus musculus [27] = assay: Toxicity in mouse B16 cells allografted mouse at 216 mg/kg, ip qd for 9 days; type: organism-based; set-up: dose 216 mg/kg, route intraperitoneal; conditions: in vivo, 216 h; in short: as §5
P388 [28] = assay: Antitumor activity against mouse P388 cells allografted mouse assessed as host survival at 100 mg/kg, ip qd for 9 days relative to control; type: functional; conditions: route intraperitoneal; in short: as §1
B16 [29] = assay: Antitumor activity against mouse B16 cells allografted mouse assessed as host survival at 360 mg/kg, ip qd for 9 days relative to control; type: functional; conditions: route intraperitoneal; in short: as §4
P388 [30] = assay: Antitumor activity against mouse P388 cells allografted mouse assessed as host survival at 10 mg/kg, ip qd for 9 days relative to control; type: functional; conditions: route intraperitoneal; in short: as §1
Mus musculus [31] = assay: Toxicity in mouse P388 cells allografted mouse at 10 mg/kg, ip qd for 9 days; type: organism-based; set-up: dose 10 mg/kg, route intraperitoneal; conditions: in vivo, 216 h; in short: as §3

SMILES | T/C (L1210 [1]) | T/C (P388 [2]) | Activity (Mus musculus [3]) | Activity (Mus musculus [4]) | T/C (L1210 [5]) | Activity (Mus musculus [6]) | Activity [7] | T/C (P388 [8]) | Activity (Mus musculus [9]) | Activity (Mus musculus [10]) | Activity (Mus musculus [11]) | T/C (P388 [12]) | T/C (L1210 [13]) | T/C (P388 [14]) | Activity (Mus musculus [15]) | further results
CN(C)/N=N\c1ccnc2cc(Cl)ccc12 | 154% | 137% | 5.1% | -1% | 152% | -16.3% | 48% | 119% | -22.6% |  |  |  |  |  |  | 
CN(C)/N=N\c1ccnc2ccc(Br)cc12 |  | 127% |  | -1% | 150% |  | 55.3% | 111% | -3.5% | -8.9% | 18% | 123% | 154% | 131% | -5.8% | 
CN(C)/N=N\c1ccnc2c(Br)cccc12 |  | 113% |  | 6.1% | 137% | 4.8% | 48.1% | 125% | -3.3% | -5% | 16% | 109% | 144% | 117% | -5.9% | Survival (B16 [16]): 20.3 days; T/C (B16 [16]): 97%; Survival (B16 [17]): 19 days; T/C (B16 [17]): 90%; Activity (Mus musculus [18]): -3.7%; Activity (Mus musculus [19]): -3%; Survival (B16 [20]): 21.3 days; T/C (B16 [20]): 101%; Activity (Mus musculus [21]): -1.1%
CN(C)/N=N/c1[nH]cnc1C(N)=O [DACARBAZINE] |  |  |  |  |  |  | 19.3% |  |  |  |  |  |  |  |  | T/C (L1210 [22]): 167%; Survival (B16 [23]): 22.8 days; T/C (B16 [23]): 109%; Activity (Mus musculus [24]): -3%; Survival (B16 [25]): 22 days; T/C (B16 [25]): 105%; Activity (Mus musculus [26]): -2.9%; Activity (Mus musculus [27]): -3.2%; T/C (P388 [28]): 150%; Survival (B16 [29]): 16 days; T/C (B16 [29]): 76%
CN(C)/N=N\c1ccnc2ccc(Cl)cc12 | 146% | 137% | 1% | -10% | 156% | -12.9% | 41% |  |  |  | 0.8% | 139% |  |  |  | T/C (P388 [30]): 129%; Activity (Mus musculus [31]): -3.1%
